In ChEMBL document CHEMBL1629560, “Gain-of-function mutations in the transcription factor MRR1 are responsible for overexpression of the MDR1 efflux pump in fluconazole-resistant Candida dubliniensis strains” (2008):
≈ marks a conversion by molar mass, not a printed value.

Assays:
Candida albicans [1] = assay: Antimicrobial activity against wild-type Candida albicans SC5314 by microdilution method; assay type: functional
How it was run: (§1)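 Broth microdilution was run in HR medium with NaHCO3 and 0.2 M phosphate buffer (pH 7.2), using serial twofold dilutions. Starting assay concentrations were fluconazole 200 μg/ml, cerulenin 50 μg/ml and brefeldin A 200 μg/ml. Fluconazole stock was prepared in water; cerulenin and brefeldin A stocks were in DMSO. Strains were kept at −80°C and subcultured on YPD at 30°C.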

Candida albicans [2] = assay: Antimicrobial activity against mrr1-deficient Candida albicans by microdilution method; assay type: functional; how it was run: as §1
Candida albicans [3] = assay: Antimicrobial activity against Candida albicans harboring MRR1 gene by microdilution method; assay type: functional
How it was run: (§2)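 MRR1 alleles were expressed from the ADH1 promoter as single-copy integrations in C. albicans SC5314 mrr1Δ mutants, selected with nourseothricin. Broth microdilution was run in HR medium with NaHCO3 and 0.2 M phosphate buffer (pH 7.2), using serial twofold dilutions. Starting assay concentrations were fluconazole 200 μg/ml, cerulenin 50 μg/ml and brefeldin A 200 μg/ml.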

Candida dubliniensis [4] = assay: Antimicrobial activity against Candida dubliniensis harboring MRR1 CM1 mutant gene by microdilution method; assay type: functional; how it was run: as §2
Candida dubliniensis [5] = assay: Antimicrobial activity against Candida dubliniensis harboring MRR1 CM2 mutant gene by microdilution method; assay type: functional; how it was run: as §2
Candida dubliniensis [6] = assay: Antimicrobial activity against Candida dubliniensis harboring MRR1 CD57 mutant gene by microdilution method; assay type: functional; how it was run: as §2
Candida dubliniensis [7] = assay: Antimicrobial activity against Candida dubliniensis harboring MRR1 CD57B mutant gene by microdilution method; assay type: functional; how it was run: as §2
Candida albicans [8] = assay: Antimicrobial activity against Candida albicans harboring MRR1 CD57A mutant gene by microdilution method
Candida albicans [9] = assay: Antimicrobial activity against Candida albicans harboring MRR1 CD51-2A mutant gene by microdilution method
Candida albicans [10] = assay: Antimicrobial activity against Candida albicans harboring MRR1 CD51-2B mutant gene by microdilution method
Candida albicans [11] = assay: Antimicrobial activity against Candida albicans harboring P683S mutation in MRR1F5 gene by microdilution method

Work on `C/C=C/C/C=C/CCC(=O)[C@H]1O[C@H]1C(N)=O` [CERULENIN] yielded an MIC (Candida albicans [1]) of 0.2 µg/mL (≈ 0.896 µM), an MIC (Candida albicans [2]) of 0.2 µg/mL (≈ 0.896 µM) and an MIC (Candida albicans [3]) of 0.2 µg/mL (≈ 0.896 µM). The MIC (Candida dubliniensis [4]) was 0.2 µg/mL (≈ 0.896 µM), the MIC (Candida dubliniensis [5]) was 3.13 µg/mL (≈ 14 µM) and the MIC (Candida dubliniensis [6]) was 0.2 µg/mL (≈ 0.896 µM). The MIC (Candida dubliniensis [7]) was 3.13 µg/mL (≈ 14 µM), the MIC (Candida albicans [8]) was 3.13 µg/mL (≈ 14 µM) and the MIC (Candida albicans [9]) was 3.13 µg/mL (≈ 14 µM). For the same compound, the MIC (Candida albicans [10]) was 0.78 µg/mL (≈ 3.49 µM) and the MIC (Candida albicans [11]) was 6.25 µg/mL (≈ 28 µM).
Work on `C[C@H]1CCC/C=C/[C@@H]2C[C@H](O)C[C@H]2[C@H](O)/C=C/C(=O)O1` [BREFELDIN A] yielded an MIC (Candida albicans [1]) of 1.56 µg/mL (≈ 5.56 µM), an MIC (Candida albicans [2]) of 1.56 µg/mL (≈ 5.56 µM) and an MIC (Candida albicans [3]) of 1.56 µg/mL (≈ 5.56 µM). The MIC (Candida dubliniensis [4]) was 1.56 µg/mL (≈ 5.56 µM), the MIC (Candida dubliniensis [5]) was 12.5 µg/mL (≈ 44.6 µM) and the MIC (Candida dubliniensis [6]) was 1.56 µg/mL (≈ 5.56 µM). The MIC (Candida dubliniensis [7]) was 12.5 µg/mL (≈ 44.6 µM), the MIC (Candida albicans [8]) was 12.5 µg/mL (≈ 44.6 µM) and the MIC (Candida albicans [9]) was 12.5 µg/mL (≈ 44.6 µM). For the same compound, the MIC (Candida albicans [10]) was 3.13 µg/mL (≈ 11.2 µM) and the MIC (Candida albicans [11]) was 25 µg/mL (≈ 89.2 µM).
`OC(Cn1cncn1)(Cn1cncn1)c1ccc(F)cc1F` [FLUCONAZOLE] was tested, and the MIC (Candida albicans [1]) was 0.1 µg/mL (≈ 0.327 µM), the MIC (Candida albicans [2]) was 0.1 µg/mL (≈ 0.327 µM) and the MIC (Candida albicans [3]) was 0.1 µg/mL (≈ 0.327 µM). The MIC (Candida dubliniensis [4]) was 0.1 µg/mL (≈ 0.327 µM), the MIC (Candida dubliniensis [5]) was 0.78 µg/mL (≈ 2.55 µM) and the MIC (Candida dubliniensis [6]) was 0.1 µg/mL (≈ 0.327 µM). For the same compound, the MIC (Candida dubliniensis [7]) was 0.78 µg/mL (≈ 2.55 µM), the MIC (Candida albicans [8]) was 0.78 µg/mL (≈ 2.55 µM) and the MIC (Candida albicans [9]) was 0.78 µg/mL (≈ 2.55 µM). It also gave an MIC (Candida albicans [10]) of 0.39 µg/mL (≈ 1.27 µM) and an MIC (Candida albicans [11]) of 3.13 µg/mL (≈ 10.2 µM).
